Test results reported in ChEMBL document CHEMBL4725418, “Design, Synthesis, and Structure-Activity Relationship Studies of Dual Inhibitors of Soluble Epoxide Hydrolase and 5-Lipoxygenase” (J Med Chem, 2020).
Values after ≈ are worked out from the molar mass of the structure shown. Active and inactive are the calls of the source. The rule behind the calls is not given here.

Legend:
Mus musculus [1] = experiment: Anti-fibrotic activity in C57BL/6 mouse model of unilateral ureter obstruction-induced kidney inflammation and fibrosis assessed as reduction in macrophage infiltration into the obstructed kidney at 3 mg/kg, ip dosed daily for 7 days by F4/80 antibody staining based assay; type: functional, organism-based; details: time 7.0 day
How it was run: (§1)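 Mice with unilateral ureter obstruction to induce kidney inflammation and fibrosis, given compound or vehicle intraperitoneally. Ligated (UUO) and contralateral kidneys taken at day 7. Fibrosis read by AZAN and Sirius Red staining, with Sirius Red imaged under bright and polarized light. Macrophages detected by F4/80 staining, quantified as positive area. Col1a1, FN1, TNFα and Ccl2 mRNA measured in whole-kidney homogenates by real-time qRT-PCR normalized to GAPDH.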

Mus musculus [2] = experiment: Anti-inflammatory activity in C57BL/6 mouse model of unilateral ureter obstruction-induced kidney inflammation and fibrosis assessed as reduction in TNFalpha mRNA expression at 3 mg/kg, ip dosed daily for 7 days by real-time qPCR analysis; type: functional, organism-based; details: time 7.0 day; how it was run: as §1
[3] = Tmax in Swiss CD-1 mouse at 3 mg/kg, po administered as single dose by LC-MS analysis; type: ADME, organism-based; details: in vivo
How it was run: (§2)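 Male Swiss CD-1 mice received a single oral dose of 3 mg/kg in 1% methylcellulose/Tween80 (99:1); nine mice treated, three vehicle controls, three mice per time point. Serum analyzed by LC-MS for concentration–time profile.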

[4] = biological target: T1, Polyunsaturated fatty acid 5-lipoxygenase (Homo sapiens, UniProt P09917); experiment: Inhibition of 5-LOX (unknown origin) expressed in Escherichia coli BL21-(DE3) pre-incubated for 15 mins before AA substrate addition and measured after 10 mins by HPLC/UV assay
T1 sequence (P09917 whole entry): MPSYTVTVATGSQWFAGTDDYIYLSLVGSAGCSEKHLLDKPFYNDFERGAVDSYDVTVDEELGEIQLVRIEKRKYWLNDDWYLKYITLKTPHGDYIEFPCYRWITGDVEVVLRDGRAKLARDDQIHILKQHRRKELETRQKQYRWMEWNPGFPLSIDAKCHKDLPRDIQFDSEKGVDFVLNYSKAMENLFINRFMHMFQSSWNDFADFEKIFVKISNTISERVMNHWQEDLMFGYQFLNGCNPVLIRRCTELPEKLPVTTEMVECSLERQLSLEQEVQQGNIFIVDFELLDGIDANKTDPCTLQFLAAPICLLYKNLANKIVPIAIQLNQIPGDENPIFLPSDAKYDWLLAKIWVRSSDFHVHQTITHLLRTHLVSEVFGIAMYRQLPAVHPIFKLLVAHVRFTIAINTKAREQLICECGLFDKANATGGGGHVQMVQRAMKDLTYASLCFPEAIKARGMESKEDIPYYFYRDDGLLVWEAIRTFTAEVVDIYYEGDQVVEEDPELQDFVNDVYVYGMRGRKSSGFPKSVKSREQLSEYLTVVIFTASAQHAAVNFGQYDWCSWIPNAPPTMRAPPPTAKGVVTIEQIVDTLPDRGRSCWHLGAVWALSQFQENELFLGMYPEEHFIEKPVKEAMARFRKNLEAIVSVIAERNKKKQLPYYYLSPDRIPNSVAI
How it was run: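 Recombinant 5-LOX activity measured with arachidonic acid as substrate; product formation monitored by HPLC. IC50 from at least three independent determinations (n ≥ 3), reported with 95% confidence interval.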

Mus musculus [5] = experiment: Anti-fibrotic activity in C57BL/6 mouse model of unilateral ureter obstruction-induced kidney inflammation and fibrosis assessed as reduction in FN1 mRNA expression at 3 mg/kg, ip dosed daily for 7 days by real-time qPCR analysis; type: functional, organism-based; details: time 7.0 day; how it was run: as §1
Mus musculus [6] = experiment: Anti-fibrotic activity in C57BL/6 mouse model of unilateral ureter obstruction-induced kidney inflammation and fibrosis assessed as reduction in Col1a1 mRNA expression at 3 mg/kg, ip dosed daily for 7 days by real-time qPCR analysis; type: functional, organism-based; details: time 7.0 day; how it was run: as §1
[7] = Solubility in pH 7.4 DPBS buffer; type: physicochemical
Mus musculus [8] = experiment: Anti-fibrotic activity in C57BL/6 mouse model of unilateral ureter obstruction-induced kidney inflammation and fibrosis assessed as inhibition of tubulo-interstitial fibrosis by measuring reduced blue staining of collagen fibers in AZAN-stained sections at 3 mg/kg, ip dosed daily for 7 days by AZAN trichrome staining method; type: functional, organism-based; details: time 7.0 day; how it was run: as §1
[9] = Half life in Swiss CD-1 mouse at 3 mg/kg, po administered as single dose by LC-MS analysis; type: ADME, organism-based; details: in vivo; how it was run: as §2
Mus musculus [10] = experiment: Anti-fibrotic activity in C57BL/6 mouse model of unilateral ureter obstruction-induced kidney inflammation and fibrosis assessed as inhibition of tubulo-interstitial fibrosis by measuring reduced fibrillar collagen at 3 mg/kg, ip dosed daily for 7 days by Sirius red staining method; type: functional, organism-based; details: time 7.0 day; how it was run: as §1
[11] = biological target: T1, Polyunsaturated fatty acid 5-lipoxygenase; experiment: Inhibition of 5-LOX in human PMNL assessed as reduction in 5-HETE and LTB4 formation pre-incubated for 15 mins before addition of AA and A23187 and measured after 10 mins by HPLC/UV assay
Mus musculus [12] = experiment: Anti-inflammatory activity in C57BL/6 mouse model of unilateral ureter obstruction-induced kidney inflammation and fibrosis assessed as reduction in Ccl2 mRNA expression at 3 mg/kg, ip dosed daily for 7 days by real-time qPCR analysis; type: functional, organism-based; details: time 7.0 day; how it was run: as §1
[13] = T>IC50 in Swiss CD-1 mouse at 3 mg/kg, po administered as single dose by LC-MS analysis; type: ADME, organism-based; details: in vivo; how it was run: as §2

SMILES: C[C@H](C#Cc1cccc(C(=O)NCCC(c2ccc(F)cc2)c2ccc(F)cc2)c1)N(O)C(N)=O
- Activity (Mus musculus [1]): Active
- Activity (Mus musculus [2]): Active
- Tmax [3]: 1 h
- IC50 [4]: 110 nM
- Activity (Mus musculus [5]): Active
- Activity (Mus musculus [6]): Active
- solubility [7]: 3 µM (≈ 1.43 µg/mL)
- Activity (Mus musculus [8]): Active
- half-life [9]: 1.3 h
- Activity (Mus musculus [10]): Active
- IC50 [11]: 210 nM
- Activity (Mus musculus [12]): Active
- T>IC50 [13]: 3 h
